Reference: publication PMC4966677 (ACS infectious diseases, 2015)
Values joined by “and” are separate entries in the source; they are usually repeats but may differ in a detail not shown here. Equal values may be shown once.

What was measured:
[1] = system: M. tuberculosis H37Rv; test: Microplate Alamar Blue assay; assay type: cell-based, Mycobacterium tuberculosis; details: for In vitro anti-Mtb activity MABA-MIC H37Rv: Minimum Inhibitory Concentration, strain H37Rv; for Activity in standard MIC assay (in words): strain not given
[2] = system: M. tuberculosis Erdman; test: Microplate Alamar Blue assay; assay type: cell-based, Mycobacterium tuberculosis; details: Minimum Inhibitory Concentration, strain Erdman
[3] = system: Mtb-infected macrophages; test: Growth inhibition of Mtb in IFN-γ-activated J774 macrophages; assay type: cell-based, Mycobacterium tuberculosis; details: read-out: In vitro anti-Mtb activity, Mtb-infected macrophages (IC90); IC90 in macrophages activated with γ-interferon
[4] = Oral pharmacokinetics in guinea pig plasma; assay type: in vivo; details: for AUCALL / CMAX / Clearance / Half-life / TMAX / VD (Volume of distribution): oral; for Oral bioavailability (in words): guinea pigs, oral dosing
[5] = Tolerability in guinea pigs during the efficacy study; assay type: in vivo, guinea pig; details: L01-Z08 20 mg/kg and L335-M34 50 mg/kg once daily alone or in combination for 6 weeks
[6] = system: Human PTP panel: PTP1B, TC-PTP, SHP1, SHP2, FAp1, Lyp, Meg2, HePTP, laforin, VHX, VHR, LMWPTP, Cdc14A, PTPα, LAR, CD45, PTPRG; test: Human PTP panel selectivity, pNPP assay; assay type: biochemical
Method in brief: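 Each PTP expressed in and purified from E. coli, used at 5 nM final. The reaction is started by adding enzyme to pNPP, set at that PTP's Km, plus varying test compound concentrations. It is stopped after 15 min with 5N NaOH. p-Nitrophenol is read at 405 nm, corrected with a no-enzyme control. IC50 is fit to AI/A0 = IC50/(IC50+[I]).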

[7] = system: Mtb H37Rv; test: Chronic TB infection model in guinea pigs, lung CFU; assay type: in vivo; details: added to the standard regimen HRZ, guinea pig lungs, after 6 weeks of treatment
[8] = molecular target: mPTPA (Mycobacterium tuberculosis, UniProt P9WIA1)
Sequence of mPTPA (P9WIA1 whole entry): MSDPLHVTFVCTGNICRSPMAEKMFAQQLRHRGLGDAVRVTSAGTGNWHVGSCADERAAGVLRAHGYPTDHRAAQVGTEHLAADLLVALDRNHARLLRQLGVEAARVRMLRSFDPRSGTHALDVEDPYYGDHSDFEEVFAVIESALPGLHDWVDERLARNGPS

[9] = molecular target: mPTPB (Mycobacterium tuberculosis, UniProt I6WXK4)
Sequence of mPTPB (I6WXK4 whole entry, looked up): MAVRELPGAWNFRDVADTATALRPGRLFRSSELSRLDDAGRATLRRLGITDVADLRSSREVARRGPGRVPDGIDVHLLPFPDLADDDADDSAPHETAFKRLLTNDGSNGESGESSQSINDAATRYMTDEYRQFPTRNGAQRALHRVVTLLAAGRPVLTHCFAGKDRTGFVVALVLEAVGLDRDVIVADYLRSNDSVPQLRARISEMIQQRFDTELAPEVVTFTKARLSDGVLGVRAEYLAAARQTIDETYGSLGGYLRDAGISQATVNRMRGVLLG

[10] = guinea pig, Co-admin: L335M34 50 mg/kg and L01Z08 20 mg/kg together
[11] = guinea pig, Single (given alone), L335M34 50 mg/kg, L01Z08 20 mg/kg

| Structure (SMILES) | In vitro anti-Mtb activity MABA-MIC H37Rv [1] | Activity in standard MIC assay (in words) [1] | In vitro anti-Mtb activity MABA-MIC Erdman [2] | IC90 [3] | AUCALL [4, 10] | CMAX [4, 10] | Clearance [4, 10] | Half-life [4, 10] | TMAX [4, 10] | VD (Volume of distribution) [4, 10] | AUCALL [4, 11] | CMAX [4, 11] | Clearance [4, 11] | Half-life [4, 11] | TMAX [4, 11] | VD (Volume of distribution) [4, 11] | Oral bioavailability (in words) [4] | Signs of toxicity [5] | also measured |
| --- | --- | --- | --- | --- | --- | --- | --- | --- | --- | --- | --- | --- | --- | --- | --- | --- | --- | --- | --- |
| O=C(O)c1cc2c(C#Cc3cccc(C(F)(F)F)c3)c(-c3ccccc3)oc2cc1O [Compound L01-Z08] | >10 >10 uM | inactive | >10 >10 uM | < 5000 nM | 28161.76 ng·h/mL | 3059.668 ng/mL | 11.6927 mL/min/kg | 6.141 h | 1.587 h | 6215.132 | 13166.89 ng·h/mL | 1870.43 ng/mL | 25.3079 mL/min/kg | 5.512 h | 1.587 h | 12074.939 | good oral bioavailability | no overt signs of toxicity | – |
| Cc1c(Br)cc(NC(=O)CS(=O)(=O)O)cc1Br [Compound L335-M34] | >10 >10 uM | devoid of activity | >10 >10 uM | 1380 nM | 52752.61 ng·h/mL | 7064.956 ng/mL | 15.8339 mL/min/kg | 4.16 h | 2.5 h | 5702.19 | 54406.61 ng·h/mL | 5142.47 ng/mL | 15.291 mL/min/kg | 5.197 h | 2.5 h | 6878.467 | good oral bioavailability | no overt signs of toxicity | Activity against a panel of human PTPs ([6]; at concentrations below 3 μM): no significant activity; Fold selectivity vs. PTP panel ([6]; panel of 17 human PTPs): >20 fold; Time plasma concentration stays 10-fold in excess of biochemical IC50 ([4]; guinea pig, single oral dose, L335-M34 50 mg/kg, L01-Z08 20 mg/kg): 12–14 hours and 12–24 hours; Further reduction of mean lung CFU relative to HRZ [7]: 0.17 log10; Mode of mPTPA inhibition [8]: reversible and competitive inhibitor; IC50 ([8]; read-out: Biochemical potency against target (IC50, nM) mPTPA, pH 7): 160 nM; Ki ([8]; read-out: Ki for mPTPA): 56 ± 2 nM; Activity against mPTPB [9]: no significant activity; Fold selectivity vs. mPTPA/B (mPTPA inhibitor over mPTPB) [9]: >20 fold; IC50 ([9]; read-out: Biochemical potency against target (IC50, nM) mPTPB, pH 7): > 3200 nM |
